Inhibition of growth, inhibition and IC50 data for 3 molecules are collected here from ChEMBL document CHEMBL6182834, “Dual EGFR and telomerase inhibitory potential of new triazole tethered Schiff bases endowed with apoptosis: design, synthesis, and biological assessments” (RSC Med Chem, 2025).

The structures appear in SMILES notation.

One data set concerns HepG2. Briefly: Antiproliferative activity against human HepG2 cells assessed as growth inhibition at 100 ug/mL incubated for 48 hrs by SRB assay relative to control. The data set is classed as functional. The following applies: read-out: GI. In outline:
(§1)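 SRB assay: cells seeded at 3×10^3/well, allowed 24 h to attach, then exposed to 100 µg/mL for 48 h, three wells per concentration, DMSO 1% v/v vehicle control. Cells fixed with 20% trichloroacetic acid and stained with 0.4% SRB, then OD read at 570 nm. Survival fraction taken as treated OD/control OD.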
Consider `Cc1c(C(=O)N/N=C/c2ccccc2)nnn1-c1ccc(Br)cc1`, for which the inhibition of growth at 100 µg/mL was determined as 72%.
On the same count and under the same terms, the value for `COc1cccc(/C=N/NC(=O)c2nnn(-c3ccc([N+](=O)[O-])cc3)c2C)c1OC` was 56%; that for `COc1cccc2c1C(=O)c1c(O)c3c(c(O)c1C2=O)C[C@@](O)(C(=O)CO)C[C@@H]3O[C@H]1C[C@H](N)[C@H](O)[C@H](C)O1` [DOXORUBICIN] was 72%.

Another data set has as its system A-375. Briefly: Antiproliferative activity against human A-375 cells assessed as growth inhibition at 100 ug/mL incubated for 48 hrs by SRB assay relative to control. It counts as functional. The following applies: read-out: GI. The gist of the method: as §1
For the molecule `Cc1c(C(=O)N/N=C/c2ccccc2)nnn1-c1ccc(Br)cc1`, the inhibition of growth at 100 µg/mL came out at 72%.
Take `COc1cccc(/C=N/NC(=O)c2nnn(-c3ccc([N+](=O)[O-])cc3)c2C)c1OC`: the inhibition of growth at 100 µg/mL came out at 75%.
In the case of `COc1cccc2c1C(=O)c1c(O)c3c(c(O)c1C2=O)C[C@@](O)(C(=O)CO)C[C@@H]3O[C@H]1C[C@H](N)[C@H](O)[C@H](C)O1` [DOXORUBICIN], the inhibition of growth at 100 µg/mL was 52%.

In another data set the test system is Caco-2. Briefly: Antiproliferative activity against human Caco-2 cells assessed as growth inhibition at 100 ug/mL incubated for 48 hrs by SRB assay relative to control. The data set is classed as functional. The following applies: read-out: GI. In outline: as §1
Turning to `Cc1c(C(=O)N/N=C/c2ccccc2)nnn1-c1ccc(Br)cc1`, the inhibition of growth at 100 µg/mL amounted to 37%.
Still for that read-out and setting: then `COc1cccc(/C=N/NC(=O)c2nnn(-c3ccc([N+](=O)[O-])cc3)c2C)c1OC`, with 32%; and `COc1cccc2c1C(=O)c1c(O)c3c(c(O)c1C2=O)C[C@@](O)(C(=O)CO)C[C@@H]3O[C@H]1C[C@H](N)[C@H](O)[C@H](C)O1` [DOXORUBICIN], with 71%.

Tested on in a further data set: not listed separately
Briefly: Cytotoxicity against HSF cells assessed as growth inhibition at 100 ug/mL incubated for 48 hrs by SRB assay relative to control. The data set is classed as toxicity, cell-based. The following applies: human, at 100 µg/mL, read-out: GI. In outline: as §1
Regarding `Cc1c(C(=O)N/N=C/c2ccccc2)nnn1-c1ccc(Br)cc1`, the inhibition at 48 h, 100 ug/mL was found to be 4%.
The same measure, in the same setting: the value for `COc1cccc(/C=N/NC(=O)c2nnn(-c3ccc([N+](=O)[O-])cc3)c2C)c1OC` was 19%; that for `COc1cccc2c1C(=O)c1c(O)c3c(c(O)c1C2=O)C[C@@](O)(C(=O)CO)C[C@@H]3O[C@H]1C[C@H](N)[C@H](O)[C@H](C)O1` [DOXORUBICIN] was 42%.

The subject of another data set is MCF7. Briefly: Antiproliferative activity against human MCF7 cells assessed as growth inhibition at 100 ug/mL incubated for 48 hrs by SRB assay relative to control. The following applies: read-out: GI. The data set is classed as functional. In outline: as §1
Turning to `Cc1c(C(=O)N/N=C/c2ccccc2)nnn1-c1ccc(Br)cc1`, the inhibition of growth at 100 µg/mL stood at 87%.
For `COc1cccc(/C=N/NC(=O)c2nnn(-c3ccc([N+](=O)[O-])cc3)c2C)c1OC`, the inhibition of growth at 100 µg/mL was 63%.
With `COc1cccc2c1C(=O)c1c(O)c3c(c(O)c1C2=O)C[C@@](O)(C(=O)CO)C[C@@H]3O[C@H]1C[C@H](N)[C@H](O)[C@H](C)O1` [DOXORUBICIN], the inhibition of growth at 100 µg/mL is 69%.

A further data set deals with HCT-116. Briefly: Cytotoxicity against human HCT-116 cells assessed as inhibition of cell growth incubated for 48 hrs by SRB assay. The data set is classed as functional, cell-based. The following applies: HCT-116, 48 h. In outline: (§2)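 Cells plated at 3×10^3/well and left 24 h to attach. Treated at 12.5, 25, 50 and 62.5 µg/mL for 48 h, three wells per concentration, with DMSO (1% v/v) vehicle control. Fixed with 20% TCA, stained with 0.4% SRB, OD read at 570 nm. Survival fraction = treated OD/control OD. IC50 from sigmoidal dose-response curve fitting.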
Consider `Cc1c(C(=O)N/N=C/c2ccccc2)nnn1-c1ccc(Br)cc1`, for which the IC50 stood at 16.9 µM.
The same measure, in the same setting: the value for `COc1cccc2c1C(=O)c1c(O)c3c(c(O)c1C2=O)C[C@@](O)(C(=O)CO)C[C@@H]3O[C@H]1C[C@H](N)[C@H](O)[C@H](C)O1` [DOXORUBICIN] was 10.5 µM.

For the next data set, the system named is Huh-7. Briefly: Antiproliferative activity against human Huh-7 cells assessed as growth inhibition at 100 ug/mL incubated for 48 hrs by SRB assay relative to control. The data set is classed as functional. To be noted: read-out: GI. In outline:
as §1
Consider `Cc1c(C(=O)N/N=C/c2ccccc2)nnn1-c1ccc(Br)cc1`, for which the inhibition of growth at 100 µg/mL was 67%.
Turning to `COc1cccc(/C=N/NC(=O)c2nnn(-c3ccc([N+](=O)[O-])cc3)c2C)c1OC`, the inhibition of growth at 100 µg/mL stood at 56%.
As for `COc1cccc2c1C(=O)c1c(O)c3c(c(O)c1C2=O)C[C@@](O)(C(=O)CO)C[C@@H]3O[C@H]1C[C@H](N)[C@H](O)[C@H](C)O1` [DOXORUBICIN], the inhibition of growth at 100 µg/mL turned out to be 63%.

Tested on in the next data set: not listed separately
Briefly: Cytotoxicity against human HNO 97 cell line assessed as inhibition of cell growth incubated for 48 hrs by SRB assay. It counts as functional, cell-based. The following applies: HNO 97, 48 h. The gist of the method:
as §2
Take `COc1cccc2c1C(=O)c1c(O)c3c(c(O)c1C2=O)C[C@@](O)(C(=O)CO)C[C@@H]3O[C@H]1C[C@H](N)[C@H](O)[C@H](C)O1` [DOXORUBICIN]: the IC50 was found to be 9.01 µM.

In the next data set the test system is HeLa. Briefly: Antiproliferative activity against human HeLa cells assessed as growth inhibition at 100 ug/mL incubated for 48 hrs by SRB assay relative to control. The data set is classed as functional. The following applies: read-out: GI. The gist of the method:
as §1
On to `Cc1c(C(=O)N/N=C/c2ccccc2)nnn1-c1ccc(Br)cc1`, for which the inhibition of growth at 100 µg/mL was 79%.
In the case of `COc1cccc(/C=N/NC(=O)c2nnn(-c3ccc([N+](=O)[O-])cc3)c2C)c1OC`, the inhibition of growth at 100 µg/mL was determined as 52%.
Consider `COc1cccc2c1C(=O)c1c(O)c3c(c(O)c1C2=O)C[C@@](O)(C(=O)CO)C[C@@H]3O[C@H]1C[C@H](N)[C@H](O)[C@H](C)O1` [DOXORUBICIN], for which the inhibition of growth at 100 µg/mL came to 76%.

In the next data set the test system is MDA-MB-468. Briefly: Antiproliferative activity against human MDA-MB-468 cells assessed as growth inhibition at 100 ug/mL incubated for 48 hrs by SRB assay relative to control. It counts as functional. To be noted: read-out: GI. The gist of the method:
as §1
As to `Cc1c(C(=O)N/N=C/c2ccccc2)nnn1-c1ccc(Br)cc1`, the inhibition of growth at 100 µg/mL was 65%.
Still for that read-out and setting: the value for `COc1cccc(/C=N/NC(=O)c2nnn(-c3ccc([N+](=O)[O-])cc3)c2C)c1OC` was 56%; that for `COc1cccc2c1C(=O)c1c(O)c3c(c(O)c1C2=O)C[C@@](O)(C(=O)CO)C[C@@H]3O[C@H]1C[C@H](N)[C@H](O)[C@H](C)O1` [DOXORUBICIN] was 73%.

Tested on in another data set: not listed separately
Briefly: Cytotoxicity against human oral epithelial cells (OEC) assessed as growth inhibition at 100 ug/mL incubated for 48 hrs by SRB assay relative to control. The data set is classed as toxicity, cell-based, Oral epithelial cell. To be noted: at 100 µg/mL, read-out: GI. In outline:
as §1
On to `Cc1c(C(=O)N/N=C/c2ccccc2)nnn1-c1ccc(Br)cc1`, for which the inhibition at 48 h, 100 ug/mL came out at 23%.
For the molecule `COc1cccc(/C=N/NC(=O)c2nnn(-c3ccc([N+](=O)[O-])cc3)c2C)c1OC`, the inhibition at 48 h, 100 ug/mL is 36%.
Same read-out and setting: then `COc1cccc2c1C(=O)c1c(O)c3c(c(O)c1C2=O)C[C@@](O)(C(=O)CO)C[C@@H]3O[C@H]1C[C@H](N)[C@H](O)[C@H](C)O1` [DOXORUBICIN], with 41%.

The test system of the next data set is HCT-116. Briefly: Antiproliferative activity against human HCT-116 cells assessed as growth inhibition at 100 ug/mL incubated for 48 hrs by SRB assay relative to control. To be noted: read-out: GI. The data set is classed as functional. The gist of the method: as §1
With `Cc1c(C(=O)N/N=C/c2ccccc2)nnn1-c1ccc(Br)cc1`, the inhibition of growth at 100 µg/mL worked out at 87%.
The same measure, in the same setting: the value for `COc1cccc(/C=N/NC(=O)c2nnn(-c3ccc([N+](=O)[O-])cc3)c2C)c1OC` was 56%; that for `COc1cccc2c1C(=O)c1c(O)c3c(c(O)c1C2=O)C[C@@](O)(C(=O)CO)C[C@@H]3O[C@H]1C[C@H](N)[C@H](O)[C@H](C)O1` [DOXORUBICIN] was 76%.

For a further data set, the system named is HepG2. Briefly: Cytotoxicity against human HepG2 cells assessed as inhibition of cell growth incubated for 48 hrs by SRB assay. It counts as functional, cell-based. To be noted: HepG2, 48 h. The gist of the method: as §2
For `COc1cccc2c1C(=O)c1c(O)c3c(c(O)c1C2=O)C[C@@](O)(C(=O)CO)C[C@@H]3O[C@H]1C[C@H](N)[C@H](O)[C@H](C)O1` [DOXORUBICIN], the 50% inhibitory concentration (IC50) came to 11 µM.

Tested on in another data set: not listed separately
Briefly: Antiproliferative activity against human HNO 97 cell line assessed as growth inhibition at 100 ug/mL incubated for 48 hrs by SRB assay relative to control. It counts as functional. To be noted: read-out: GI. The gist of the method: as §1
`Cc1c(C(=O)N/N=C/c2ccccc2)nnn1-c1ccc(Br)cc1`: the inhibition of growth at 100 µg/mL worked out at 89%.
For the molecule `COc1cccc(/C=N/NC(=O)c2nnn(-c3ccc([N+](=O)[O-])cc3)c2C)c1OC`, the inhibition of growth at 100 µg/mL turned out to be 54%.
Consider `COc1cccc2c1C(=O)c1c(O)c3c(c(O)c1C2=O)C[C@@](O)(C(=O)CO)C[C@@H]3O[C@H]1C[C@H](N)[C@H](O)[C@H](C)O1` [DOXORUBICIN], for which the inhibition of growth at 100 µg/mL is 59%.

In the next data set the test system is FaDu. Briefly: Antiproliferative activity against human FaDu cells assessed as growth inhibition at 100 ug/mL incubated for 48 hrs by SRB assay relative to control. It counts as functional. To be noted: read-out: GI. The gist of the method: as §1
On to `Cc1c(C(=O)N/N=C/c2ccccc2)nnn1-c1ccc(Br)cc1`, for which the inhibition of growth at 100 µg/mL was found to be 83%.
Turning to `COc1cccc(/C=N/NC(=O)c2nnn(-c3ccc([N+](=O)[O-])cc3)c2C)c1OC`, the inhibition of growth at 100 µg/mL amounted to 56%.
Still for that read-out and setting: then `COc1cccc2c1C(=O)c1c(O)c3c(c(O)c1C2=O)C[C@@](O)(C(=O)CO)C[C@@H]3O[C@H]1C[C@H](N)[C@H](O)[C@H](C)O1` [DOXORUBICIN], with 61%.

For another data set, the system named is A-375. Briefly: Cytotoxicity against human A-375 cells assessed as inhibition of cell growth incubated for 48 hrs by SRB assay. The data set is classed as functional, cell-based. The following applies: A-375, 48 h. The gist of the method:
as §2
For `COc1cccc2c1C(=O)c1c(O)c3c(c(O)c1C2=O)C[C@@](O)(C(=O)CO)C[C@@H]3O[C@H]1C[C@H](N)[C@H](O)[C@H](C)O1` [DOXORUBICIN], the concentration for half-maximal inhibition (IC50) came to 14.5 µM.

The test system of another data set is MG-63. Briefly: Antiproliferative activity against human MG-63 cells assessed as growth inhibition at 100 ug/mL incubated for 48 hrs by SRB assay relative to control. The data set is classed as functional. To be noted: read-out: GI. In outline:
as §1
`Cc1c(C(=O)N/N=C/c2ccccc2)nnn1-c1ccc(Br)cc1`: the inhibition of growth at 100 µg/mL came to 75%.
Turning to `COc1cccc(/C=N/NC(=O)c2nnn(-c3ccc([N+](=O)[O-])cc3)c2C)c1OC`, the inhibition of growth at 100 µg/mL came to 44%.
Same read-out and setting: then `COc1cccc2c1C(=O)c1c(O)c3c(c(O)c1C2=O)C[C@@](O)(C(=O)CO)C[C@@H]3O[C@H]1C[C@H](N)[C@H](O)[C@H](C)O1` [DOXORUBICIN], with 51%.
